{"data": "Measured values collected from several papers", "target": "Bone morphogenetic protein receptor type-2 (BMPR2, Homo sapiens, UniProt Q13873)", "One construct used (Q13873 27-1038)": "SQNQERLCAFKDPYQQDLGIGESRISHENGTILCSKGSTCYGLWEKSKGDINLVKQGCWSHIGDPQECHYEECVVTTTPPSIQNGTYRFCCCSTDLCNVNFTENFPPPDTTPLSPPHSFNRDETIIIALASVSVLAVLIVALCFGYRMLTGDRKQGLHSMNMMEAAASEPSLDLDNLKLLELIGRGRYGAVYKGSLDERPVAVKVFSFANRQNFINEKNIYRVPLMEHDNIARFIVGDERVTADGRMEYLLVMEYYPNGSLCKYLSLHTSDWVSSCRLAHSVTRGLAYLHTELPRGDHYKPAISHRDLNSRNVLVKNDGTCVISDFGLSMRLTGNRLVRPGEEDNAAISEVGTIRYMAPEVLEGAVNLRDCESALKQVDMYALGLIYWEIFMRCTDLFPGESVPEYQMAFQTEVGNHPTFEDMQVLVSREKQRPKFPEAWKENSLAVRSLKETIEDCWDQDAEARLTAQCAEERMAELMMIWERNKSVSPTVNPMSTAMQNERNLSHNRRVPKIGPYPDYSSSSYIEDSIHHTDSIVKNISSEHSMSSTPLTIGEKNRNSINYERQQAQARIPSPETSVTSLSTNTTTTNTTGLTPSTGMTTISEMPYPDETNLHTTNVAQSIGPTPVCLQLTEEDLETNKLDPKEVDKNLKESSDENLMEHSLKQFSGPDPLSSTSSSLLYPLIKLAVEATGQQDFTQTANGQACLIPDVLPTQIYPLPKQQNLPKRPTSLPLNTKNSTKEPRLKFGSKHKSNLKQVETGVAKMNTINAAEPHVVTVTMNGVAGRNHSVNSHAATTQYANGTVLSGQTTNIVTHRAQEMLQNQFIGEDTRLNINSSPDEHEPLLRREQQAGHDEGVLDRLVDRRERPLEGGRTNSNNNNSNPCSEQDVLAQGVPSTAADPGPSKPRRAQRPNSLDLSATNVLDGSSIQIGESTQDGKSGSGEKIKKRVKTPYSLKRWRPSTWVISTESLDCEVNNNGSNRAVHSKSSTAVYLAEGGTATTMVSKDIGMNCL", "note": "Lines come from different studies, so protocols differ."}
{"Structure (SMILES)": "C=CC(=O)N1CCC[C@@H](n2nc(-c3ccc(Oc4ccccc4)cc3)c3c(N)ncnc32)C1", "effect on": "enzyme activity", "action": "inhibitor", "concentration": "1 µM", "endpoint": "inhibition", "value": "19%"}
{"Structure (SMILES)": "C[C@H]1CC[C@H](n2c3cnccc3c3cnc(Nc4ccc5c(n4)CCN(C(=O)CO)C5)nc32)CC1", "effect on": "binding", "concentration": "1 µM", "endpoint": "remaining binding", "value": "100%"}
{"Structure (SMILES)": "N#Cc1ccc(NC(=O)Nc2ccccc2)cc1", "effect on": "cell-free assay", "technique": "competition with immobilised ligand", "concentration": "25 µM", "endpoint": "remaining binding", "value": "95%"}
{"Structure (SMILES)": "CCCCC(=O)Nc1ccc(-c2ccc3ncn(CCC)c(=O)c3c2)cn1", "effect on": "binding", "technique": "competition with immobilised ligand", "concentration": "0.5 µM", "endpoint": "remaining binding", "value": "100%"}
{"Structure (SMILES)": "CC#CC(=O)N1CCC[C@H]1c1nc(-c2ccc(C(=O)Nc3ccccn3)cc2)c2c(N)nccn12", "effect on": "enzyme activity", "action": "inhibitor", "concentration": "1 µM", "endpoint": "inhibition", "value": "0%"}
{"Structure (SMILES)": "COc1ccc2oc(-c3ccc4nc(N)oc4c3)c/c(=N\\c3ccccc3NC(=O)CCN)c2c1", "effect on": "binding", "concentration": "1 µM", "endpoint": "remaining binding", "value": "104%"}
{"Structure (SMILES)": "C1=C/COCc2cc(ccc2OCCN2CCCC2)Nc2nccc(n2)-c2cccc(c2)COC/1", "effect on": "binding", "concentration": "0.1 µM", "endpoint": "remaining binding", "value": "80%"}
{"Structure (SMILES)": "Cc1ccc(NC(=O)c2ccnc(C(F)(F)F)c2)cc1-c1cc(OCCO)nc(N2CCOCC2)c1", "effect on": "binding", "concentration": "1 µM", "endpoint": "remaining binding", "value": "100%"}
